ChEMBL document CHEMBL1143985, “Aryl azoles with neuroprotective activity--parallel synthesis and attempts at target identification” (2008)
The source made the active and inactive calls. The rule behind the calls is not given here.

Tests used:
[1] = Neuroprotective effect against NMDA-induced toxicity in Sprague-Dawley rat mixed cortical neurons assessed as LDH release at 10 uM co-treated with NMDA; type: functional, Cortical neurone
In short: (§1)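 Mixed cortical cultures from E16 Sprague–Dawley rat neocortex, grown in Neurobasal with 5% FBS and used at 12 days in vitro. Compound added 20 min (co-treatment) or 24 h (pre-treatment) before NMDA (60 µM). MK-801 10 µM served as positive control. After 24 h, LDH release was read and normalized to the NMDA-released level. Technical replicates per sample were combined across independent experiments.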

[2] = Displacement of [3H]batrachotoxinin from sodium channel site 2 at 10 uM relative to veratridine
[3] = Neuroprotective effect against veratridine-induced toxicity in Sprague-Dawley mixed rat cortical neurons assessed as LDH release at 1 uM co-treated with veratridine
[4] = Neuroprotective effect against veratridine-induced toxicity in Sprague-Dawley rat pure cortical neurons assessed as XTT release at 10 uM co-treated with veratridine; type: functional, Cortical neurone
In short: (§2)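 E16 Sprague–Dawley rat cortical cultures, either mixed (Neurobasal with 5% FBS) or pure neuronal (Neurobasal with B27), used at 12 days in vitro. Compound at 1 or 10 µM was added 20 min before veratridine (60 µM). Viability was read 24 h later by LDH release in mixed cultures and XTT in pure cultures, normalized to veratridine. Three experiments, eight replicates each.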

[5] = Neuroprotective effect against veratridine-induced toxicity in Sprague-Dawley rat mixed cortical neurons assessed as XTT release at 10 uM pre-treated before veratridine treatment; type: functional, Cortical neurone
[6] = Neuroprotective effect against veratridine-induced toxicity in Sprague-Dawley mixed rat cortical neurons assessed as LDH release at 10 uM co-treated with veratridine
[7] = Neuroprotective effect against veratridine-induced toxicity in Sprague-Dawley rat pure cortical neurons assessed as XTT release at 1 uM co-treated with veratridine; type: functional, Cortical neurone; in short: as §2
[8] = Neuroprotective effect against NMDA-induced toxicity in Sprague-Dawley rat mixed cortical neurons assessed as LDH release at 10 uM pre-treated before NMDA treatment; type: functional, Cortical neurone; in short: as §1
[9] = tested on: Cortical neurone; experiment: Neuroprotective effect against NMDA-induced toxicity in Sprague-Dawley rat mixed cortical neurons assessed as LDH release at 0.1 uM co-treated with NMDA; type: functional; in short: as §1
[10] = Neuroprotective effect against NMDA-induced toxicity in Sprague-Dawley rat mixed cortical neurons assessed as LDH release at 1 uM co-treated with NMDA; type: functional, Cortical neurone; in short: as §1
[11] = Neuroprotective effect against NMDA-induced toxicity in Sprague-Dawley rat mixed cortical neurons assessed as LDH release at 1 uM pretreated before NMDA treatment; type: functional, Cortical neurone; in short: as §1

Row | Compound | Activity [1] [%] | inhibition [2] [%] | other results
1 | Clc1cccc(-c2cc(-c3ccccc3)n[nH]2)c1 | 96.4 | 21 | –
2 | COc1ccc(C(=O)O[C@H]2CC[C@@]3(C)[C@@H]4CC[C@H]5[C@]6(O)C[C@H](O)[C@@]7(O)[C@@H](CN8C[C@@H](C)CC[C@H]8[C@@]7(C)O)[C@]6(O)C[C@@]53O[C@]24O)cc1OC | – | 100 | –
3 | Cn1nc(-c2ccc([N+](=O)[O-])cc2)cc1-c1ccccc1 | 86.3 | 8 | –
4 | CC(=O)N1N=C(c2ccccc2)CC1c1cccc(Cl)c1 (stereo unspecified) | 86.4 | 27 | –
5 | Cn1nc(-c2ccccc2)cc1-c1c[nH]c2ccccc12 | 76.7 | 14 | –
6 | O=[N+]([O-])c1ccc(-c2cc(-c3ccccc3)n[nH]2)cc1 | 89 | 14 | –
7 | Cn1nc(-c2ccc(Cl)cc2)cc1-c1ccccc1 | 87.3 | 13 | –
8 | COc1cccc(C2CC(c3ccccc3)=NN2C(C)=O)c1 (stereo unspecified) | 81 | 16 | –
9 | COc1ccccc1-c1cnn(-c2ccccc2)c1 | 80.3 | – | Activity [2]: inactive
10 | Cn1nc(-c2ccccc2)cc1-c1cccc([N+](=O)[O-])c1 | 85.5 | 4 | –
11 | COc1cccc(-c2cc(-c3ccccc3)n[nH]2)c1 | 76 | 27 | –
12 | Clc1ccc(-c2cc(-c3ccccc3)n[nH]2)cc1 | 66.1 | 16 | Activity [3]: 74.1%; Activity [4]: 56.5%; Activity [5]: 70%; Activity [6]: 24.2%; Activity [7]: 75%
13 | COc1cccc(-c2cc(-c3ccccc3)nn2C)c1 | 78.3 | 12 | –
14 | CC(=O)N1N=C(c2ccc([N+](=O)[O-])cc2)CC1c1ccccc1 (stereo unspecified) | 85.5 | 17 | –
15 | Cn1nc(-c2ccc(C(=O)O)cc2)cc1-c1ccc(C(C)(C)C)cc1 | 61.1 | – | Activity [2]: inactive
16 | Cn1nc(-c2ccccc2)cc1-c1cccc(Cl)c1 | 65.6 | 15 | –
17 | O=[N+]([O-])c1cccc(-c2cc(-c3ccccc3)n[nH]2)c1 | 75.6 | 15 | Activity [3]: 77.6%; Activity [4]: 51.2%; Activity [5]: 70%; Activity [6]: 26.6%; Activity [7]: 80.9%
18 | Cn1nc(-c2ccccc2)cc1-c1ccc2[nH]ccc2c1 | 67.1 | 41 | Activity [8]: 86%; Activity [9]: inactive; Activity [3]: 87.9%; Activity [4]: 56.8%; Activity [10]: 80.3%; Activity [5]: 40%; Activity [6]: 63.2%; Activity [7]: 82.7%; Activity [11]: 90.2%
19 | COc1ccc(-c2cc(-c3ccccc3)n(C)n2)cc1 | 70.4 | 8 | –
20 | COc1ccc(-c2cc(-c3ccccc3)n[nH]2)cc1 | 67.2 | 30 | Activity [8]: 95%; Activity [3]: 80.9%; Activity [4]: 64.9%; Activity [10]: 81.7%; Activity [5]: 50%; Activity [6]: 49.2%; Activity [7]: 70.4%; Activity [11]: 91.1%
